Assay [1] has as its system Streptococcus pneumoniae. Nature of the assay: Reduction of pneumolysin production in Streptococcus pneumoniae NMU112 lysates at 10 ug/mL after 12 hrs by Western blot relative to control. In kind it is functional, organism-based. In a few lines: (§1)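 NMU112 at 5 × 10⁷ CFU/ml in THY cultured with macrolide at 37°C for 12 h, then whole-cell sonicated lysates run on SDS-PAGE and immunoblotted for pneumolysin. Band densitometry as mean % of drug-free culture; two cultures per dose per experiment, three experiments.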

For assay [2], the system named is Streptococcus pneumoniae. Nature of the assay: Antimicrobial activity against drug-resistant Streptococcus pneumoniae NMU112 infected CBA/J mouse assessed as median survival time at 10 mg/kg, po relative to control. In kind it is functional. In a few lines: (§2)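 Male CBA/J mice, 3-4 weeks old, 28-30 g. Macrolide given by oral gavage in saline for 3 days; RXM, ERY and CLR twice daily at 12-h intervals, AZM once daily. Saline controls. 24 h after the last dose, mice were infected intratracheally with 5 × 10⁴ CFU NMU112 (erm(B)/mef(A)). Kaplan-Meier survival and median survival time, log rank test; 10 mice per group per experiment.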

The subject of assay [3] is Streptococcus pneumoniae. Nature of the assay: Antimicrobial activity against Streptococcus pneumoniae NMU605. Format: functional. An outline of the steps:
(§3)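 Broth microdilution MIC (NCCLS method) in Mueller-Hinton broth with 3% lysed horse blood; clinical isolates NMU605 (serotype 3) and NMUP45 (serotype 4).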

Assay [4] has as its system Streptococcus pneumoniae. Nature of the assay: Inhibition of pneumococcal surface protein A production in Streptococcus pneumoniae NMU112 lysates at 10 ug/mL after 12 hrs by Western blot relative to control. Format: functional, organism-based. An outline of the steps: (§4)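 Strain NMU112 (5 × 10⁷ CFU/ml in THY) cultured 12 h at 37°C with drug. Sonicated whole-cell lysates run on SDS-PAGE and Western blotted; bands measured by densitometry as % of drug-free culture. Two cultures per dose, three experiments (n = 5–6).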

The subject of assay [5] is Streptococcus pneumoniae. The experiment in a line: Antimicrobial activity against Streptococcus pneumoniae NMUP45. Format: functional. In a few lines:
as §3

For assay [6], the system named is Streptococcus pneumoniae. Nature of the assay: Antimicrobial activity against Streptococcus pneumoniae NMU112 infected in po dosed CBA/J mouse assessed as delaying in development of bacteremia […]. In kind it is functional, organism-based.
In assay [7] the test system is Streptococcus pneumoniae. The experiment in a line: Antimicrobial activity against Streptococcus pneumoniae NMU112. Format: functional. In a few lines:
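Broth microdilution MIC per NCCLS in Mueller-Hinton broth with 3% lysed horse blood.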

For assay [8], the system named is Streptococcus pneumoniae. The experiment in a line: Antimicrobial activity against drug-resistant Streptococcus pneumoniae NMU112 infected CBA/J mouse assessed as median survival time at 20 mg/kg, po relative to control. Format: functional. An outline of the steps: as §2
In assay [9] the test system is Streptococcus pneumoniae. The experiment in a line: Reduction of pneumolysin production in Streptococcus pneumoniae NMU112 lysates at 5 ug/mL after 12 hrs by Western blot relative to control. Format: functional, organism-based. An outline of the steps:
as §1
On the technique in general: Immunoblotting shows a protein as a band on a membrane.

Assay [10] deals with Streptococcus pneumoniae. The experiment in a line: Antimicrobial activity against drug-resistant Streptococcus pneumoniae NMU112 infected CBA/J mouse assessed as median survival time at 5 mg/kg, po relative to control. Format: functional. In a few lines:
as §2

For assay [11], the system named is Streptococcus pneumoniae. The experiment in a line: Inhibition of pneumococcal surface protein A production in Streptococcus pneumoniae NMU112 lysates at 5 ug/mL after 12 hrs by Western blot relative to control. In kind it is functional, organism-based. In a few lines:
as §4

≈ marks a conversion by molar mass, not a printed value. Calls of active or inactive are those of the source.

Turning to `CC[C@H]1OC(=O)[C@H](C)[C@@H](O[C@H]2C[C@@](C)(OC)[C@@H](O)[C@H](C)O2)[C@H](C)[C@@H](O[C@@H]2O[C@H](C)C[C@H](N(C)C)[C@H]2O)[C@](C)(O)C[C@@H](C)C(=O)[C@H](C)[C@@H](O)[C@]1(C)O` [ERYTHROMYCIN], the result in the assay with Streptococcus pneumoniae [1], in the assay with Streptococcus pneumoniae [4], in the assay with Streptococcus pneumoniae [6] and with Streptococcus pneumoniae [9] was Active. In addition, the figures for the MST in the assay with Streptococcus pneumoniae [2] and with Streptococcus pneumoniae [8] were 5.27 days and 6.78 days, respectively. In addition, the minimal inhibitory concentration (MIC) against Streptococcus pneumoniae [3] was 0.03 mg/L (≈ 0.0409 µM); in the assay on Streptococcus pneumoniae [5], 2 mg/L (≈ 2.73 µM); in the assay with Streptococcus pneumoniae [7], at least 256 mg/L.
`CC[C@H]1OC(=O)[C@H](C)[C@@H](O[C@H]2C[C@@](C)(OC)[C@@H](O)[C@H](C)O2)[C@H](C)[C@@H](O[C@@H]2O[C@H](C)C[C@H](N(C)C)[C@H]2O)[C@](C)(OC)C[C@@H](C)C(=O)[C@H](C)[C@@H](O)[C@]1(C)O` [CLARITHROMYCIN]: the figures for the MST with Streptococcus pneumoniae [2] and in the assay on Streptococcus pneumoniae [10] were 8.45 days and 6.82 days, respectively. Also, the MIC was 0.03 mg/L (≈ 0.0401 µM) against Streptococcus pneumoniae [3], 2 mg/L (≈ 2.67 µM) in the assay with Streptococcus pneumoniae [5] and at least 256 mg/L in the assay with Streptococcus pneumoniae [7]. The result with Streptococcus pneumoniae [11], in the assay with Streptococcus pneumoniae [6] and in the assay on Streptococcus pneumoniae [9] was Active.

What is called MIC is the smallest concentration in the dilution series that meets the test's criterion for growth inhibition. Higher therefore signals a need for much substance.

For the origin of these results see ChEMBL document CHEMBL1145502, “Roxithromycin favorably modifies the initial phase of resistance against infection with macrolide-resistant Streptococcus pneumoniae in a murine pneumonia model” (Antimicrob Agents Chemother, 2007).
